Assay results from paper PMC11605122 (Nature Communications, 2024).

Key:
[1] = liver-to-body weight ratio; assay type: in vivo, mouse; conditions: DIO mice, G49, 6 h
[2] = test system: pancreatic islets from DIO mice; test: ex vivo glucose-stimulated insulin secretion; assay type: cell-based, mouse; conditions: 500 nM G49, 1 or 24 h
Outline: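 Islets were plated at 100 per 3 mL and treated the next day with 500 nM test compound for 1 or 24 h. After 1 h preincubation in KRB (2.8 mM glucose, 0.25% BSA, pH 7.4, 37 °C), batches of 3 islets were stimulated 1 h with 2.8 or 16.7 mM glucose. Insulin was measured by ELISA and normalised per islet; n = 4 mice.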

[3] = test system: primary mouse hepatocytes; test: fatty acid oxidation and Cpt1a in primary mouse hepatocytes; assay type: cell-based; conditions: 500 nM G49, 16 h
Outline: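 Primary hepatocytes came from non-fasted male C57BL/6J mice fed HFD for 12 weeks, with or without in vivo treatment, by two-step collagenase perfusion. Cells were spun at 60 × g, purified on isotonic Percoll (1:1) at 230 × g and seeded on collagen. They were cultured 24 h at 37 °C, 5% CO2 before exposure to the test compound.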

[4] = plasma adiponectin; assay type: in vivo, mouse; conditions: DIO mice, 24 h post-injection
Outline: (§1)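 Plasma ALT was read with Reflotron strips and plasma TGs by colorimetric assay. Serum FGF21 and plasma adiponectin and insulin were measured by ELISA.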

[5] = plasma FFAs; assay type: in vivo, mouse; conditions: for plasma FFA elevation: DIO mice
[6] = plasma TGs; assay type: in vivo, mouse; conditions: DIO mice, G49, time course
Outline: as §1

[7] = plasma/serum FGF21; assay type: in vivo, mouse; conditions: DIO mice, G49
Outline: as §1

[8] = test system: eWAT stromal vascular fraction; test: immune cell populations in eWAT SVF; assay type: in vivo, mouse
Outline: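 eWAT was digested, stopped with EDTA, filtered at 100 µm and red cells lysed in ACK. The SVF was stained 20 min at RT in FACS buffer (1 mM EDTA, 25 mM HEPES, 1% FBS in PBS) with a panel including CD45, CD11b, F4/80, Ly6G, CD11c, CD206, SiglecF, T/NK markers and IL-4, or isotype controls. Acquisition was on a FACSCanto II.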

[9] = test system: mouse adipocytes from eWAT; test: lipolysis; assay type: cell-based; conditions: isolated adipocytes from eWAT, 500 nM G49, 4 h
[10] = test system: BAT, eWAT, iWAT; test: UCP1 and TH protein; assay type: in vivo, mouse
[11] = test system: liver Cd11b+Ly6g+ cells; test: liver neutrophils; assay type: in vivo, mouse; conditions: DIO mice, G49
Outline: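 Liver non-parenchymal cells underwent ACK red-cell lysis (5 min, RT) and were washed in HBSS. They were stained 20 min at RT with CD45-FITC, CD11b-PECy7 and Ly6G-PE, then acquired on a FACSCanto II.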

[12] = eWAT and iWAT weight; assay type: in vivo, mouse
[13] = BAT skin temperature; assay type: in vivo, mouse
[14] = test system: eWAT, iWAT, BAT; test: PKA Thr197 and HSL Ser660 phosphorylation; assay type: in vivo, mouse; conditions: DIO mice, G49
Outline: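 Tissue lysates were cleared twice at 98,560 × g for 40 min at 4 °C; protein was measured by BCA. After transfer, loading was checked with Ponceau. Membranes were blocked with 6% skimmed milk in TBS-0.05% Tween-20 for 2 h at RT, then incubated with primary antibodies overnight at 4 °C.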

[15] = cumulative food intake; assay type: in vivo, mouse; conditions: DIO mice, H + G49, 72 h, versus vehicle
[16] = liver histology; assay type: in vivo, mouse; conditions: DIO mice
[17] = intrahepatic triglyceride content; assay type: in vivo, mouse; conditions: DIO mice
[18] = test system: POMC neurons, arcuate nucleus; test: cFos-positive POMC neurons in ARC; assay type: in vivo, mouse; conditions: DIO mice
Outline: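 Brain slices were blocked 2 h at RT in PBS with 1% BSA and 0.1% Triton X-100. They were incubated overnight at 4 °C with anti-POMC and anti-c-Fos, then with secondary antibodies in 1% BSA/PBS for 2 h at RT, protected from light.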

[19] = MRI body composition, total/visceral fat, lean mass; assay type: in vivo, mouse
[20] = test system: brown adipocytes; test: thermogenic gene expression and UCP1 in brown adipocytes; assay type: cell-based, mouse; conditions: G49, brown adipocytes
Outline: (§2)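 Brown preadipocytes were immortalised by retroviral SV40 Large T (20% FBS, 8 μg/mL polybrene, 48 h) at 70–80% confluence. Differentiation began with 2 days in induction medium (0.5 μM dexamethasone, 0.5 mM IBMX, indomethacin, 1 μM rosiglitazone).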

[21] = test system: brown adipocytes; test: OCR in differentiated brown adipocytes; assay type: cell-based, mouse; conditions: G49, 16 h
Outline: as §2

[22] = TUNEL analysis of eWAT; assay type: in vivo, mouse; conditions: 6 h post-G49
Outline: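 Paraffin-embedded eWAT sections were stained with a fluorimetric DeadEnd TUNEL kit, mounted in fluorescent medium and imaged by confocal microscopy.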

[23] = FGF21Alb-KO mice, G49 plus recombinant murine FGF21

HSQGTFTSDYSKYLEEEAVRLFIC (40 kDa PEG) WLMNT-amide acetate salt [G49]
liver-to-body weight ratio [1]: an increase in lipid accumulation analyzed by H&E and oil-red O staining of liver sections, liver-to-body weight ratio, and alanine aminotransferase (ALT) activity | insulin secretion [2]: also observed by ex vivo treatment of pancreatic islets from DIO mice with G49 | Cpt1a mRNA and FAO [3]: increased Cpt1a mRNA levels and FAO | plasma adiponectin, early [4]: increase in adiponectin was observed as early as 24 h post-injection | plasma FFA elevation ([5]; G49 + Ex9-39, 6 h): retained its effect in elevating FFAs in the presence of Ex9-39 | plasma FFA elevation ([5]; G49 + GCGRant, 6 h): abolished the acute effects of G49 in reducing total and visceral adiposity at 6 h post-injection and FFA elevation | plasma FFAs ([5]; UCP1−/− mice, G49, 6 h): showed elevations in FFAs (at 6 h) | plasma FFAs ([5]; irradiated DIO mice, G49, 6 h): the elevation of FFAs was preserved | plasma FFAs ([5]; lean Gcgr−/− mice, single injection of G49, 1–6 h): did not elevate plasma FFAs at 1–6 h in Gcgr^−/− mice | lipolysis at 6 h and 1 h ([5]; lean or DIO mice, G49): increased lipolysis at 6 h, but not at 1 h post-injection | circulating TGs [6]: reached maximal levels at 24 h and decreased to basal levels at 48 h post-G49 treatment | liver Fgf21 expression and FGF21 plasma levels [7]: reached significant increases at 12 h post-first G49 dose | eWAT beiging signature ([8]; DIO mice, G49 + ATGLi, 6 h): absence of the eWAT beiging signature | beige immune signature of SVF ([8]; DIO mice, G49 + GCGRant, 6 h): loss of the beige immune signature of the SVF | Cd206+/Cd11c+ ratio in neutrophils ([8]; SVF of eWAT, G49, 6 h): increased the Cd206^+/Cd11c^+ ratio | M2 and M1 macrophages ([8]; SVF of eWAT, G49, 6 h): increase in M2 (Cd206^+) subpopulation, concomitantly with a decrease in M1 (Cd11c^+) cells | eosinophils (SiglecF+/Cd11b+/Cd11c−) ([8]; SVF of eWAT, G49, 6 h): infiltration of eosinophils | neutrophil infiltration (Cd11b+Ly6g+) ([8]; SVF of eWAT, G49, 6 h): reduction in neutrophil infiltration | glycerol and FFA release [9]: increased glycerol and FFA release | UCP1 protein ([10]; Adipoq−/− mice, G49): no increase in UCP1 protein levels was found | UCP1 expression in BAT ([10]; DIO mice, G49 + ATGLi, 72 h): suppression of G49 effects on UCP1 expression and BAT temperature | UCP1 protein in BAT ([10]; DIO mice, G49 + GCGRant): did not present an increase in UCP1 protein levels | UCP1 and TH protein in BAT ([10]; DIO mice, G49, 1 week): increase in thermogenic-related genes (Cpt1b, Dio2, CoxIVi1, Ucp1, Th, Fgf21) and protein levels of UCP1 and TH in BAT | UCP1 protein in BAT ([10]; FGF21Alb-KO mice, G49, 1 week): a lower effect of G49 in increasing in UCP1 protein levels in BAT | UCP1 protein in BAT [10, 23]: markedly increased UCP1 protein levels and BAT temperature | UCP1 and TH protein ([10]; eWAT, G49, 1 week): higher UCP1 and TH protein content | UCP1 protein ([10]; iWAT, G49, 1 week): a similar improvement was found | hepatic neutrophil infiltration [11]: an increase in hepatic neutrophil infiltration | fat depots (eWAT, iWAT) ([12]; DIO mice, G49 + ATGLi, 72 h): without reduction in fat depots | eWAT and iWAT depots ([12]; FGF21Alb-KO mice, G49, 1 week): a partial reduction of eWAT and iWAT depots | BAT temperature ([13]; Adipoq−/− mice, G49): G49-mediated increase in BAT temperature was reduced | BAT temperature ([13]; DIO mice, G49 + ATGLi, 72 h): suppression of G49 effects on UCP1 expression and BAT temperature | BAT temperature [13, 23]: markedly increased UCP1 protein levels and BAT temperature | BAT activation ([13]; UCP1−/− mice, G49, 1 week): no features of BAT activation were found | PKA/HSL phosphorylation (lipolytic molecular signature) ([14]; BAT): not in brown adipose tissue (BAT) | PKA/HSL phosphorylation (lipolytic molecular signature) ([14]; iWAT): also found in iWAT | inhibition of cumulative food intake [15]: 28.30 ± 2.61% | hepatic lipid overload ([16]; G49 + ATGLi, 6 h): absent in mice co-treated with ATGLi | lipid accumulation, liver sections ([16]; G49, 6 h): an increase in lipid accumulation | hepatic lipid overload ([17]; G49 + GCGRant, 6 h): hepatic lipid overload and ALT elevation were not observed | liver triglycerides ([17]; G49, time course): elevated at 3–12 h post-injection, peaking at 6 h | activated POMC neurons, 1 week ([18]; G49, 1 week): percentage of activated POMC neurons was reduced | cFos-positive POMC neurons, early ([18]; G49, after first injection): increase in cFos-positive POMC neurons | visceral fat ([19]; Adipoq−/− mice, G49, 1 week, vs Adipoq+/+): lower reduction in visceral fat | total and visceral adiposity ([19]; DIO mice, G49 + GCGRant, 6 h): abolished the acute effects of G49 in reducing total and visceral adiposity at 6 h post-injection | adiposity, fat mass, eWAT and iWAT weight ([19]; DIO mice, G49 with antagonists, alone or in combination, day 7): its administration with antagonists, either alone or in combination, totally blocked this effect | thermogenic gene expression and UCP1 protein [20]: up-regulated lipolysis, thermogenic gene expression (Ucp1, Ppargc1a, Sir2) and UCP1 protein levels in BA | mitochondrial respiration [21]: an increase in mitochondrial respiration | TUNEL positive cells [22]: presence of TUNEL positive cells
